The source of these data is PMC5361409 (Bioorganic & medicinal chemistry letters, 2016).

Data set [1] is described as follows: Intrinsic clearance in human liver microsomes. As to conditions: for CLint scaled: human, liver microsomes; for predicted clearance: predicted from CLINT in liver microsomes (rat and human), in words. It is filed as in vitro ADME.
Data set [2] is described as follows: Intrinsic clearance in rat liver microsomes. It counts as in vitro ADME. In general terms: Liver microsomes are a subcellular fraction often used to study metabolism.
Data set [3] concerns the target D1 (Homo sapiens, UniProt P21728). The experiment in a line: Dopamine receptor selectivity, radioligand binding at EuroFins: D1. As to conditions: read-out: % inhibition at 10 µM D1 (%). The method, boiled down: (§1)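 Contract radioligand binding screen against the indicated human dopamine receptor subtype. Each test compound was run in duplicate, and the read-out is percent inhibition of specific radioligand binding.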

In data set [4] the target is D3 (Homo sapiens, UniProt P35462). The experiment in a line: Dopamine receptor selectivity, radioligand binding at EuroFins: D3. As to conditions: read-out: % inhibition at 10 µM D3 (%). In outline:
as §1

The target of data set [5] is D5 (Homo sapiens, UniProt P21918). Nature of the data set: Dopamine receptor selectivity, radioligand binding at EuroFins: D5. As to conditions: read-out: % inhibition at 10 µM D5 (%). In outline: as §1
Sequence of D5 (P21918 whole entry): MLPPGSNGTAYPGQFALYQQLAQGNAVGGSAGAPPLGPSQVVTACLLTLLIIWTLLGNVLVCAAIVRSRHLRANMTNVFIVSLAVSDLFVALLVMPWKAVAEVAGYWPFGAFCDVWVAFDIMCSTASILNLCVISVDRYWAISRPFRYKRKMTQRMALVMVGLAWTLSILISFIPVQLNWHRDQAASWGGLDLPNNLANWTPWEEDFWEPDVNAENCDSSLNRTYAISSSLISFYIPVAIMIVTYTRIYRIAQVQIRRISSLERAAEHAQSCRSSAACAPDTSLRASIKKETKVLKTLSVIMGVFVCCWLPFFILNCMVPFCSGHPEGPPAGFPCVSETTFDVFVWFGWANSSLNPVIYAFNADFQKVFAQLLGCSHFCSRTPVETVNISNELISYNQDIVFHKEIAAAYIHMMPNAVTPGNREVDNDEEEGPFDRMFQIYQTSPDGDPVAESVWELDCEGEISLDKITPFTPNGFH
In data set [6] the test system is other dopamine receptors (D1, D2L, D2S, D3, and D5). The experiment in a line: Selectivity against the other dopamine receptors. It counts as binding. As to conditions: for selectivity against all of the dopamine receptors tested: in words.
Data set [7] can be described thus: Metabolic soft-spot experiment in human liver microsomes. It is filed as in vitro ADME.
A short description of data set [8]: Metabolic soft-spot experiment in rat liver microsomes. It is filed as in vitro ADME.
Data set [9] concerns the target T1, dopamine D4 receptor (D4R) (Homo sapiens, UniProt P21917).
T1 sequence (P21917 1-419): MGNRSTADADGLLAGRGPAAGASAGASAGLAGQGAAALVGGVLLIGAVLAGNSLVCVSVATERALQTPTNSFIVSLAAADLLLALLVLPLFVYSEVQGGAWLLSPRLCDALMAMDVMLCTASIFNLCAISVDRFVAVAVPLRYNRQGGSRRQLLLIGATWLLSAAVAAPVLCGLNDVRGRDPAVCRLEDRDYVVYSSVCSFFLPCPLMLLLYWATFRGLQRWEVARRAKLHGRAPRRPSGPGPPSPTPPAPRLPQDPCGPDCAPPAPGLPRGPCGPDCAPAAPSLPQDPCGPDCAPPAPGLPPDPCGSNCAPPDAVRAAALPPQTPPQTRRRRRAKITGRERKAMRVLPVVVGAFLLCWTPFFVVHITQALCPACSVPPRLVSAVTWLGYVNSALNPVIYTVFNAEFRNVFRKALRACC
The experiment in a line: D4 radioligand binding assay using Spiperone at EuroFins. As to conditions: run in duplicate.

The mark [10] stands for this setting: in the presence of NADPH, in words.

Each structure is given as a SMILES string. Entries after “also recorded” stand apart in the source; their conditions may differ.

Usually CLint scaled stands for a measure of how fast metabolising enzymes remove a compound, apart from limits set by blood flow. A lower CLint scaled goes with slow turnover. Usually inhibition stands for the share of the control response that was lost under treatment. Broadly, the IC50 is the concentration at which inhibition is half-maximal. Low readings indicate inhibition by little substance, high ones a need for much substance. The Ki is a dissociation constant, usually derived from enzyme kinetics or from competition with a known ligand. Low readings indicate tighter binding, high ones weaker binding.

Sequence of D3 (P35462 whole entry): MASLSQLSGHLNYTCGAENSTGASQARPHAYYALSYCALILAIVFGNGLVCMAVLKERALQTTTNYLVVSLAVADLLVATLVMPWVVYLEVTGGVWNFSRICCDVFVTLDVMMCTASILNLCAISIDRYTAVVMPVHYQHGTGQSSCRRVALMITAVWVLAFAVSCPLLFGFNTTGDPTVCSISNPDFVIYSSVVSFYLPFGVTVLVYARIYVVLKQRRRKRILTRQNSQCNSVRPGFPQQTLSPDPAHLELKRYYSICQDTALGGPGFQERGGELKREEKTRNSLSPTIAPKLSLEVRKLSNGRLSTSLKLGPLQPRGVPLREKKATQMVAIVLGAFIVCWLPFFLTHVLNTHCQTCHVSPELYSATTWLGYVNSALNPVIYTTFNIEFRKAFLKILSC
Sequence of D1 (P21728 whole entry): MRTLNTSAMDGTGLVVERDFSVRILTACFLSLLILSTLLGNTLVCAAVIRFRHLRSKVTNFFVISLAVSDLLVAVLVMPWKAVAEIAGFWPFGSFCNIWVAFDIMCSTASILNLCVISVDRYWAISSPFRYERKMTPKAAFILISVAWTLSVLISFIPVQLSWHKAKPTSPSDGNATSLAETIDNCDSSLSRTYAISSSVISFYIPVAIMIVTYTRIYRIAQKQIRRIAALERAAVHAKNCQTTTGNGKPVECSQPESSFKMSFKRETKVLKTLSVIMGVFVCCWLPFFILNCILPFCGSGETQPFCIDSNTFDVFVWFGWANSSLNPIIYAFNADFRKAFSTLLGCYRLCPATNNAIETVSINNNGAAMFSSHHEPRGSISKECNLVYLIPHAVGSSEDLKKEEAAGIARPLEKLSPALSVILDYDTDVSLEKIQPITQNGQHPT

On to `Clc1ccc(CN2CCO[C@H](COc3ccccc3)C2)cc1` [Compound 4a], for which the CLint scaled came out at 147 mL/min/kg in [1] and 4520 mL/min/kg in data set [2].
`Clc1ccc2c(CN3CCO[C@H](COc4ccccc4)C3)c[nH]c2c1` [Compound 4aa]: the CLint scaled is 46.7 mL/min/kg in data set [1] and 614 mL/min/kg in data set [2].
As to `Cc1ccc(CN2CCO[C@H](COc3ccccc3)C2)cc1C` [Compound 4b], the inhibition at 10 µM in [3], in [4] and in data set [5] was under 50% each time.
As to `COc1ccc2c(CN3CCO[C@H](COc4ccccc4)C3)c[nH]c2c1` [Compound 4dd], the CLint scaled is 31.6 mL/min/kg in data set [1] and 184 mL/min/kg in [2].
As for `Fc1ccc2c(CN3CCO[C@H](COc4ccccc4)C3)c[nH]c2c1` [Compound 4ee], the CLint scaled turned out to be 71.1 mL/min/kg in [1] and 1690 mL/min/kg in data set [2].
`Fc1cc(CN2CCO[C@H](COc3ccccc3)C2)ccc1Cl` [Compound 4g]: the CLint scaled in data set [1] was found to be 65.3 mL/min/kg; in [2] it was 251 mL/min/kg. The predicted clearance result in [1] is listed as “moderate”.
Consider `Clc1ccc(CN2CCO[C@H](COc3ccccc3)C2)cc1Cl` [Compound 4i], for which the intrinsic clearance (CLint scaled) in data set [1] was determined as 50.5 mL/min/kg; in data set [2], 621 mL/min/kg.
For `Fc1cc(CN2CCO[C@H](COc3ccccc3)C2)ccc1C(F)(F)F` [Compound 4j], the CLint scaled in data set [1] was found to be 50.5 mL/min/kg; in [2] it was 247 mL/min/kg.
As to `COc1ccc(CN2CCO[C@H](COc3ccccc3)C2)cc1F` [Compound 4l], the results for the CLint scaled in [1] and in data set [2] were 71.9 mL/min/kg and 2130 mL/min/kg, respectively.
On to `COc1ccc(CN2CCO[C@H](COc3ccccc3)C2)cc1Cl` [Compound 4n], for which the inhibition at 10 µM in data set [3], in [4] and in data set [5] was under 50% in each case. Further, the results for the intrinsic metabolic clearance (CLint scaled) in data set [1] and in data set [2] were 78.7 mL/min/kg and 1600 mL/min/kg, respectively.
Regarding `COc1cc(CN2CCO[C@H](COc3ccccc3)C2)ccc1Cl` [Compound 4p], the CLint scaled in data set [1] was 79.7 mL/min/kg; in data set [2], 1500 mL/min/kg.
For the compound `c1ccc(OC[C@@H]2CN(Cc3cn4ccccc4n3)CCO2)cc1` [Compound 4t], the values for the CLint scaled in data set [1] and in [2] were 17.3 mL/min/kg and 154 mL/min/kg, respectively. Moreover, in [1], the predicted clearance result is reported as “moderate”.
Take `c1ccc(OC[C@@H]2CN(Cc3ncn4ccccc34)CCO2)cc1` [Compound 4u]: the inhibition at 10 µM in [3], in data set [4] and in data set [5] was under 50% in each case.
For `c1ccc(OC[C@@H]2CN(Cc3n[nH]c4ccccc34)CCO2)cc1` [Compound 4v], the inhibition at 10 µM in [3], in data set [4] and in [5] was under 50% throughout.
With `Cn1ncc2cc(CN3CCO[C@H](COc4ccccc4)C3)ccc21` [Compound 4y], the figures for the CLint scaled in data set [1] and in data set [2] were 60.5 mL/min/kg and 433 mL/min/kg, respectively.
In the case of `c1ccc(OC[C@@H]2CN(Cc3ccc4[nH]ccc4c3)CCO2)cc1` [Compound 4z], the CLint scaled was found to be 135 mL/min/kg in [1] and 3140 mL/min/kg in [2].
For the compound `Clc1ccc(CN2CCO[C@H](CSc3ccccc3)C2)cc1` [Compound 5aa], the inhibition at 10 µM in data set [3], in [4] and in data set [5] was under 50% in each case. Also, the CLint scaled in data set [1] turned out to be 122 mL/min/kg; in [2] it was 3220 mL/min/kg. The “selectivity for D4 over the other dopamine receptors” value (from here on “selectivity for D4”) in data set [6] is over 1000 fold. Also, the “selectivity against all of the dopamine receptors tested” value (shortened to “selectivity against all”) in data set [6] is “completely selective”.
For `Cc1ccc(CN2CCO[C@H](CSc3ccccc3)C2)cc1C` [Compound 5bb], the inhibition at 10 µM in data set [3], in data set [4] and in data set [5] was under 50% throughout. The results for the CLint scaled in data set [1] and in data set [2] were 366 mL/min/kg and 6440 mL/min/kg, respectively. Moreover, the “selectivity for D4” value in [6] is given as over 1000 fold. Besides, the “selectivity against all” value in data set [6] is listed as “completely selective”.
On to `COc1ccc(CN2CCO[C@H](COc3cccc(F)c3)C2)cc1Cl` [Compound 5m], for which the inhibition at 10 µM in data set [3], in [4] and in data set [5] was under 50% each time. The CLint scaled in data set [1] was found to be 93 mL/min/kg; in [2], 1500 mL/min/kg.
`COc1cc(CN2CCO[C@H](COc3cccc(F)c3)C2)ccc1Cl` [Compound 5n]: the inhibition at 10 µM in data set [3], in [4] and in data set [5] was under 50% throughout. Moreover, the CLint scaled is 68.9 mL/min/kg in data set [1] and 1770 mL/min/kg in data set [2].
Regarding `Fc1ccc2c(CN3CCO[C@H](COc4cccc(F)n4)C3)c[nH]c2c1` [Compound 5u], the inhibition at 10 µM in data set [3], in data set [4] and in data set [5] was under 50% each time. The intrinsic clearance (CLint scaled) in data set [1] is 101 mL/min/kg; in data set [2] it was 4010 mL/min/kg. In addition, the “selectivity against all” value in data set [6] was “fully selective”.
For the compound `Fc1ccc2c(CN3CCO[C@H](COc4cccc(Cl)n4)C3)c[nH]c2c1` [Compound 5y, (S)-2-(((6-chloropyridin-2-yl)oxy)methyl)-4-((6-fluoro-1H-indol-3-yl)methyl)morpholine], the inhibition at 10 µM in [3], in [4] and in [5] was under 50% throughout. Further, the CLint scaled in [1] amounted to 230 mL/min/kg; in [2], 4200 mL/min/kg. In addition, the “selectivity for D4” value in data set [6] is reported as over 1000 fold. In addition, the “selectivity against all” value in data set [6] is listed as “fully selective; also recorded: completely selective”. Moreover, the “major metabolite in human microsomes” value in [7] (Compound A = N-dealkylation) is recorded as “Compound A”. For the same compound, the “extent of metabolism in human liver microsomes” value in data set [7] (setting [10]) is “highly metabolized”. Further, in [8] (Compound B = N-dealkylation + oxidation), the “major metabolite in rat microsomes” value is recorded as “Compound B”. Moreover, in data set [8] (setting [10]), the “extent of metabolism in rat liver microsomes” value is “highly metabolized”.
As for `Clc1ccc(CN2CCO[C@H](COc3cccc(Cl)n3)C2)cc1` [Compound 5z], the CLint scaled in data set [1] is 98.2 mL/min/kg; in [2], 5310 mL/min/kg.
In [9], `Clc1ccc(CN2CCO[C@H](CCc3ccccc3)C2)cc1` [ML398] registered an IC50 of 130 nM and a Ki of 36 nM.
